In the EternaBench riboswitch data:

How the values were obtained:
MS2 coat protein [1] = test: apparent Kd, MS2 coat protein; higher = weaker binding; RNA-MaP array; theophylline 2 mM where present
Method in brief: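 Apparent Kd: the median of filtered binding-curve fits from single clusters. Designs were transcribed on Illumina sequencing-chip clusters by stalled E. coli RNA polymerase and titrated with SNAP-549-labelled MS2 coat protein from 0.7 or 1.5 nM, doubling to 3 µM, in 100 mM Tris-HCl pH 7.5, 80 mM KCl, 4 mM MgCl2, BSA, DTT, yeast tRNA and Tween-20. Each series ran without and then with constant ligand, and green signal was normalised to red-channel RNA signal and control-cluster median Fmax.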

MS2 coat protein [2] = test: apparent Kd, MS2 coat protein; higher = weaker binding; RNA-MaP array
Method in brief: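 On an Illumina sequencing chip, sequenced DNA templates served for transcription of the designed RNAs, which were then bound at room temperature by fluorescently labeled MS2 coat protein at 1.5 nM to 3 μM, with or without input ligand. Apparent Kd is the median of the fits to each cluster's binding curve. Only designs measured on at least 10 clusters were kept.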

[3] = designed as: OFF switch for theophylline, no ligand
[4] = ligand present: theophylline, designed as: OFF switch for theophylline
[5] = designed as: ON switch for theophylline, no ligand
[6] = ligand present: theophylline, designed as: ON switch for theophylline
[7] = designed as: OFF switch for flavin mononucleotide, no ligand
[8] = ligand present: flavin mononucleotide, designed as: OFF switch for flavin mononucleotide
[9] = designed as: ON switch for flavin mononucleotide, no ligand
[10] = ligand present: flavin mononucleotide, designed as: ON switch for flavin mononucleotide

## GAUGAUAUUGCAGAUACCAGACACAUGAGGAUCACCCAUGUCGCUGAGUUGCUGGAUCGUGUCCCUUGGCAGCUGCGAUAUCAUC
MS2 coat protein [1]; [3]
  apparent Kd: 0.0195 µM
MS2 coat protein [1]; [4]
  apparent Kd: 0.18 µM

## AGACAUGAGGAUCACCCAUGUAGCAUGGAUACCAGAUCCAGAUUUAUCCCUUGGCAGCUGUGGUACAGUGAUGGAUUGCUCCUAG
MS2 coat protein [1]; [3]
  apparent Kd: 0.079 µM
MS2 coat protein [1]; [4]
  apparent Kd: 0.122 µM

## GGUGGCUGGACUGAUACCAGCCACCACCGAUAGACCACAUGAGGAUCACCCAUGUUGGGUGGCCCUUGGCAGCAGUCUAGCUGCC
MS2 coat protein [1]; [5]
  apparent Kd: 0.561 µM
MS2 coat protein [1]; [6]
  apparent Kd: 1.24 µM

## AUAUUAAAGAGUGAUACCAGACUACAUGAGGAUCACCCAUGUUACAUUUAAAUAUCAUUUGUCCCUUGGCAGCACAUUAAGUACA
MS2 coat protein [1]; [3]
  apparent Kd: 0.0174 µM
MS2 coat protein [1]; [4]
  apparent Kd: 0.0133 µM

## AUGCACCUCGUCCAGGCAAUCUUUAGUGAUACCAGCUAACUCCUUGGCCCUUGGCAGCACAUGAGGAUCACCCAUGUGCGACAUC
MS2 coat protein [1]; [3]
  apparent Kd: 0.0119 µM
MS2 coat protein [1]; [4]
  apparent Kd: 0.014 µM

## AUAAGUACGUCAGAUACCAGACAGCCAGACUUACAUGAGGAUCACCCAUGUGGAUGGACGGUCCCUUGGCAGCUGGCCGCAAAAG
MS2 coat protein [1]; [5]
  apparent Kd: 0.213 µM
MS2 coat protein [1]; [6]
  apparent Kd: 0.0142 µM

## GGCUAGUGCAUCGAUACCAGCUACAUGAGGAUCACCCAUGUAGGAAGGGUGGUACUCGAUAGCCCUUGGCAGCGAACACCUCCGG
MS2 coat protein [1]; [3]
  apparent Kd: 0.0161 µM
MS2 coat protein [1]; [4]
  apparent Kd: 0.0314 µM

## ACUUUGUCGGGUGAUACCAGCCUCGGCACAUCUCGUGCCGAACAUGAGGAUCACCCAUGUGGCCCUUGGCAGCACAUGACAAAUC
MS2 coat protein [1]; [5]
  apparent Kd: 0.341 µM
MS2 coat protein [1]; [6]
  apparent Kd: 0.0595 µM

## GAUAGUUGAAGGGAUACCAGCCUGGACAUGAGGAUCACCCAUGUAGCAUGUUUGAAACUGGGCCCUUGGCAGCCCAUAUUGUGUA
MS2 coat protein [1]; [5]
  apparent Kd: 0.0224 µM
MS2 coat protein [1]; [6]
  apparent Kd: 0.0144 µM

## GGAAUUAAGACUGAUACCAGUCAAGAUAAUCAUAAGAAUAAACAUGAGGAUCACCCAUGUGACCCUUGGCAGCAGACUAAUACCG
MS2 coat protein [1]; [5]
  apparent Kd: 0.031 µM
MS2 coat protein [1]; [6]
  apparent Kd: 0.0295 µM

## CAAUUUCGAAUAGAUACCAGCUGUCAUAAACACAUGAGGAUCACCCAUGUGCUUCUCGUCAGCCCUUGGCAGCUAUAACUAGAGC
MS2 coat protein [2]; [5]
  apparent Kd: 0.0158 µM
MS2 coat protein [2]; [6]
  apparent Kd: 0.01 µM

## GUUAGUCCACGAGGAUAUCGAAAUCGGCCCAGUGAAUUUUCACAUGAGGAUCACCCAUGUCAUAUCGAGAAGGCGUCUGAAAGC
MS2 coat protein [2]; [7]
  apparent Kd: 0.0357 µM
MS2 coat protein [2]; [8]
  apparent Kd: 0.0419 µM

## UAUUGCAAUGUGAGGAUAUCUCAAGAAAAGACAAGAGAGAAGGCACAUGAGGAUCACCCAUGUUAGAAACAAAA
MS2 coat protein [2]; [7]
  apparent Kd: 0.0193 µM
MS2 coat protein [2]; [8]
  apparent Kd: 0.11 µM

## UAAAGCUGAAAGAAGGCUCCAUCGCUAGUACUGAGAGGAUAUUUCGUUGUUGACAUGAGGAUCACCCAUGUGGUUCGCCGGGCC
MS2 coat protein [2]; [9]
  apparent Kd: 0.0494 µM
MS2 coat protein [2]; [10]
  apparent Kd: 0.0268 µM

## UCCCGACAUGAGGAUCACCCAUGUGGACAGUACACAGGAUAUUAACUCAUUACAAUAGAAUAAGAAGGGUGGUACC
MS2 coat protein [2]; [9]
  apparent Kd: 0.0691 µM
MS2 coat protein [2]; [10]
  apparent Kd: 0.0471 µM

## UUAUCGGUCUCAGGAUAUCAGUAUCACUCAUUAUGAGAAGGGAGACACUCCGGAACAUGAGGAUCACCCAUGUGGGCCUUGGGU
MS2 coat protein [2]; [7]
  apparent Kd: 0.172 µM
MS2 coat protein [2]; [8]
  apparent Kd: 0.103 µM

## GUGAGACAUGAGGAUCACCCAUGUUAGGAUAUAAAAGGCAAACGUAAUGGCGAGGUUAAUAGAAGGAACAGAAA
MS2 coat protein [2]; [7]
  apparent Kd: 0.0156 µM
MS2 coat protein [2]; [8]
  apparent Kd: 0.0119 µM

## GCUGCCGUCGGUGAAAACUCCCAUGCAGAUACCAGCGCAUUCCGCCGCCCUUGGCAGCUGCAUACAUGAGGAUCACCCAUGUGUU
MS2 coat protein [2]; [3]
  apparent Kd: 0.0844 µM
MS2 coat protein [2]; [4]
  apparent Kd: 0.147 µM

## UGACUGUCGAAAGGAUAUGGUCGCACGCACACAUCAGUGUUUCACAUGAGGAUCACCCAUGUGGUCCAGAAGGUUCAUAAAUAU
MS2 coat protein [2]; [9]
  apparent Kd: 0.197 µM
MS2 coat protein [2]; [10]
  apparent Kd: 0.122 µM

## GGAACAUGAGGAUCACCCAUGUAAUCACGACGAGGACCGGUACGGCCGCCACUCGUAUUCACGCAAGGUAGAGGAAUACGUAGGC
MS2 coat protein [2]; designed as: OFF switch for tryptophan, no ligand
  apparent Kd: 0.0126 µM
MS2 coat protein [2]; ligand present: tryptophan, designed as: OFF switch for tryptophan
  apparent Kd: 0.0138 µM

## AGGGCACAUGAGGAUCACCCAUGUAAGGAUAUGGACUUUUUUGCUGUAGUAAUCAUCUCCAGAAGGUACGUCUU
MS2 coat protein [2]; [7]
  apparent Kd: 0.0244 µM
MS2 coat protein [2]; [8]
  apparent Kd: 0.0196 µM

## AGCACGAGCGCAGGAUAUGCAUAACCCGUAGCUGCAGAAGGGCGACAUGAGGAUCACCCAUGUAUAUCCAGAACUACAAUCUGA
MS2 coat protein [2]; [9]
  apparent Kd: 0.0358 µM
MS2 coat protein [2]; [10]
  apparent Kd: 0.033 µM
